In ChEMBL document CHEMBL3861959, “Synthesis and antiproliferative evaluation of novel 2-(4H-1,2,4-triazole-3-ylthio)acetamide derivatives as inducers of apoptosis in cancer cells” (Eur J Med Chem, 2016):

Experiments:
[1] = Cytotoxicity against human SF295 cells assessed as cell growth at 10^-5 M after 48 hrs by SRB assay relative to control; assay type: functional; details: SF-295, 48 h, read-out: Activity
How it was run: (§1)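 NCI single-dose primary screen run under the US NCI protocol. Compounds tested at 10 µM across the 60-cell-line panel, with growth percent reported for each line.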

[2] = Cytotoxicity against human Caki1 cells assessed as cell growth at 10^-5 M after 48 hrs by SRB assay relative to control; assay type: functional; details: CAKI-1, 48 h, read-out: Activity; how it was run: as §1
[3] = Cytotoxicity against human PC3 cells assessed as cell growth at 10^-5 M after 48 hrs by SRB assay relative to control; assay type: functional; details: PC-3, 48 h, read-out: Activity; how it was run: as §1
[4] = Cytotoxicity against human NCI-H460 cells assessed as cell growth at 10^-5 M after 48 hrs by SRB assay relative to control; assay type: functional; details: NCI-H460, 48 h, read-out: Activity; how it was run: as §1
[5] = Selectivity index, ratio of CC50 for human MT4 cells to EC50 for HIV1 3B; assay type: toxicity, cell-based; details: read-out: Ratio CC50/EC50
How it was run: (§2)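 HIV-1 IIIB and HIV-2 ROD tested in MT-4 cells by MTT. Serial fivefold dilutions of compound added to triplicate mock- and virus-infected wells. MT-4 cells at 6 × 10^5 cells/mL. Absorbance read at 540/690 nm; median OD of three wells used. CC50 is the concentration reducing mock-infected OD540 by 50%. […]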

[6] = Cytotoxicity against human MOLT4 cells assessed as cell growth at 10^-5 M after 48 hrs by SRB assay relative to control; assay type: functional; details: MOLT-4, 48 h, read-out: Activity; how it was run: as §1
[7] = Cytotoxicity against human RXF393 cells assessed as cell growth at 10^-5 M after 48 hrs by SRB assay relative to control; assay type: functional; details: RXF 393, 48 h, read-out: Activity; how it was run: as §1
[8] = Cytotoxicity against human UACC62 cells assessed as cell growth at 10^-5 M after 48 hrs by SRB assay relative to control; assay type: functional; details: UACC-62, 48 h, read-out: Activity
How it was run: (§3)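 Single-dose NCI 60-cell-line screen run under the US NCI protocol. Compounds tested at 10 µM. Read-out is growth percent for each cell line.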

[9] = Cytotoxicity against mouse NIH/3T3 cells assessed as decrease in cell survival after 48 hrs by MTT assay; assay type: toxicity, NIH3T3
[10] = Cytotoxicity against human OVCAR5 cells assessed as cell growth at 10^-5 M after 48 hrs by SRB assay relative to control; assay type: functional; details: OVCAR-5, 48 h, read-out: Activity; how it was run: as §1
[11] = Cytotoxicity against human U251 cells assessed as cell growth at 10^-5 M after 48 hrs by SRB assay relative to control; assay type: functional; details: U-251, 48 h, read-out: Activity; how it was run: as §3
[12] = Cytotoxicity against human OVCAR8 cells assessed as cell growth at 10^-5 M after 48 hrs by SRB assay relative to control; assay type: functional; details: OVCAR-8, 48 h, read-out: Activity; how it was run: as §1
[13] = Cytotoxicity against human 786-0 cells assessed as cell growth at 10^-5 M after 48 hrs by SRB assay relative to control; assay type: functional; details: 786-0, 48 h, read-out: Activity; how it was run: as §1
[14] = Cytotoxicity against human M14 cells assessed as cell growth at 10^-5 M after 48 hrs by SRB assay relative to control; assay type: functional; details: M14, 48 h, read-out: Activity; how it was run: as §1
[15] = Cytotoxicity against human SNB19 cells assessed as cell growth at 10^-5 M after 48 hrs by SRB assay relative to control; assay type: functional; details: SNB-19, 48 h, read-out: Activity; how it was run: as §3
[16] = Cytotoxicity against human MALME-3M cells assessed as cell growth at 10^-5 M after 48 hrs by SRB assay relative to control; assay type: functional; details: read-out: Activity; how it was run: as §1
[17] = Cytotoxicity against human RPMI8226 cells assessed as cell growth at 10^-5 M after 48 hrs by SRB assay relative to control; assay type: functional; details: RPMI-8226, 48 h, read-out: Activity; how it was run: as §1
[18] = Cytotoxicity against human COLO205 cells assessed as cell growth at 10^-5 M after 48 hrs by SRB assay relative to control; assay type: functional; details: COLO 205, 48 h, read-out: Activity; how it was run: as §1
[19] = Cytotoxicity against human TK10 cells assessed as cell growth at 10^-5 M after 48 hrs by SRB assay relative to control; assay type: functional; details: TK-10, 48 h, read-out: Activity; how it was run: as §3
[20] = Cytotoxicity against human OVCAR4 cells assessed as cell growth at 10^-5 M after 48 hrs by SRB assay relative to control; assay type: functional; details: OVCAR-4, 48 h, read-out: Activity; how it was run: as §1
[21] = Cytotoxicity against human NCI-ADR-RES cells assessed as cell growth at 10^-5 M after 48 hrs by SRB assay relative to control; assay type: functional; details: read-out: Activity; how it was run: as §1
[22] = Antiviral activity against HIV2 ROD infected in human MT4 cells assessed as protection against virus-induced cytopathic effect after 5 days MTT assay; assay type: functional, cell-based, Human immunodeficiency virus type 2 (ISOLATE ROD); details: Human immunodeficiency virus 2, MT4, 120 h
How it was run: (§4)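 HIV-1 strain IIIB and HIV-2 strain ROD in MT-4 cells, MTT-based. Test compounds in serial five-fold dilutions, in triplicate wells run alongside mock-infected cells, with untreated infected and mock controls. MT-4 cells resuspended at 6 × 10^5 cells/mL. Absorbance read at 540 and 690 nm, median OD of three wells. EC50 is the 50% effective concentration.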

[23] = Cytotoxicity against human HCT116 cells assessed as cell growth at 10^-5 M after 48 hrs by SRB assay relative to control; assay type: functional; details: HCT-116, 48 h, read-out: Activity; how it was run: as §1
[24] = Cytotoxicity against human HT-29 cells assessed as cell growth at 10^-5 M after 48 hrs by SRB assay relative to control; assay type: functional; details: HT-29, 48 h, read-out: Activity; how it was run: as §1
[25] = Cytotoxicity against human NCI-H522 cells assessed as cell growth at 10^-5 M after 48 hrs by SRB assay relative to control; assay type: functional; details: NCI-H522, 48 h, read-out: Activity; how it was run: as §1
[26] = Cytotoxicity against human IGROV1 cells assessed as cell growth at 10^-5 M after 48 hrs by SRB assay relative to control; assay type: functional; details: IGROV-1, 48 h, read-out: Activity; how it was run: as §1
[27] = test system: Human immunodeficiency virus 1; test: Antiviral activity against HIV1 3B infected in human MT4 cells assessed as protection against virus-induced cytopathic effect after 5 days MTT assay; assay type: functional, cell-based; details: Human immunodeficiency virus 1, 3B, MT4, 120 h; how it was run: as §4
[28] = Selectivity index, ratio of CC50 for human MT4 cells to EC50 for HIV2 ROD; assay type: toxicity, cell-based; details: read-out: Ratio CC50/EC50; how it was run: as §2
[29] = Cytotoxicity against human HL-60(TB) cells assessed as cell growth at 10^-5 M after 48 hrs by SRB assay relative to control; assay type: functional; details: HL-60, 48 h, read-out: Activity
How it was run: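 NCI-60 one-dose primary screen run by the US NCI under its protocol. Single concentration of 10 µM across the 60-line human tumour panel, which includes HL-60(TB). Read-out is growth percent for each cell line. Lines reduced to about 32% growth or less are taken forward to full-panel testing over a 5-log dose range.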

[30] = Cytotoxicity against human HOP92 cells assessed as cell growth at 10^-5 M after 48 hrs by SRB assay relative to control; assay type: functional; details: HOP-92, 48 h, read-out: Activity; how it was run: as §1

## CC(=O)Nc1ccc(OCc2nnc(SCC(=O)Nc3ccc(Br)cc3)n2Cc2ccccc2)cc1
[1]
  growth at 10 µM: 80.2%
[2]
  growth at 10 µM: 72.5%
[3]
  growth at 10 µM: 54.2%
[4]
  growth at 10 µM: 74.3%
[5]
  selectivity ratio: ≤ 1
[6]
  growth at 10 µM: 64.7%
[7]
  growth at 10 µM: 101%
[8]
  growth at 10 µM: 32.5%
[9]
  IC50 at 48 h: > 100 mg/L
[10]
  growth at 10 µM: 92%
[11]
  growth at 10 µM: 88.5%
[12]
  growth at 10 µM: 84.8%
[13]
  growth at 10 µM: 91.1%
[14]
  growth at 10 µM: 43.5%
[15]
  growth at 10 µM: 92.3%
[16]
  growth at 10 µM: 93.8%
[17]
  growth at 10 µM: 72.2%
[18]
  growth at 10 µM: 105%
[19]
  growth at 10 µM: 87.1%
[20]
  growth at 10 µM: 101%
[21]
  growth at 10 µM: 68.2%
[22]
  EC50: > 3.99 mg/L
[23]
  growth at 10 µM: 53.2%
[24]
  growth at 10 µM: 93.9%
[25]
  growth at 10 µM: 71.2%
[26]
  growth at 10 µM: 83.2%
[27]
  EC50: > 3.99 mg/L
[28]
  selectivity ratio: ≤ 1
[29]
  growth at 10 µM: 63.8%
[30]
  growth at 10 µM: 70.9%

## Cc1ccc(C(C)C)c(OCc2nnc(SCC(=O)Nc3ccc(S(N)(=O)=O)cc3)n2Cc2ccccc2)c1
[1]
  growth at 10 µM: 70.7%
[2]
  growth at 10 µM: 81.1%
[3]
  growth at 10 µM: 31.1%
[4]
  growth at 10 µM: 76.4%
[5]
  selectivity ratio: < 1
[6]
  growth at 10 µM: 45.2%
[7]
  growth at 10 µM: 70.6%
[8]
  growth at 10 µM: 51.2%
[9]
  IC50 at 48 h: > 100 mg/L
[10]
  growth at 10 µM: 99.4%
[11]
  growth at 10 µM: 64.6%
[12]
  growth at 10 µM: 41.1%
[13]
  growth at 10 µM: 92.3%
[14]
  growth at 10 µM: 87.3%
[15]
  growth at 10 µM: 88.4%
[16]
  growth at 10 µM: 84.3%
[17]
  growth at 10 µM: 40.8%
[18]
  growth at 10 µM: 90.2%
[19]
  growth at 10 µM: 94%
[20]
  growth at 10 µM: 88.8%
[21]
  growth at 10 µM: 77.1%
[22]
  EC50: > 13 mg/L
[23]
  growth at 10 µM: 66.1%
[24]
  growth at 10 µM: 72.4%
[25]
  growth at 10 µM: 75.3%
[26]
  growth at 10 µM: 90.1%
[27]
  EC50: > 13 mg/L
[28]
  selectivity ratio: < 1
[29]
  growth at 10 µM: 68.2%
[30]
  growth at 10 µM: 75.2%

## Cc1ccc(C(C)C)c(OCc2nnc(SCC(=O)Nc3ccc(Cl)cc3)n2Cc2ccccc2)c1
[1]
  growth at 10 µM: 88.1%
[2]
  growth at 10 µM: 93.9%
[3]
  growth at 10 µM: 71.9%
[4]
  growth at 10 µM: 17.7%
[5]
  selectivity ratio: < 1
[6]
  growth at 10 µM: 73.7%
[7]
  growth at 10 µM: 101%
[8]
  growth at 10 µM: 94%
[9]
  IC50 at 48 h: > 100 mg/L
[10]
  growth at 10 µM: 93.2%
[11]
  growth at 10 µM: 40.9%
[12]
  growth at 10 µM: 67.3%
[13]
  growth at 10 µM: 38.9%
[14]
  growth at 10 µM: 99%
[15]
  growth at 10 µM: 80.3%
[16]
  growth at 10 µM: 75.6%
[17]
  growth at 10 µM: 83.8%
[18]
  growth at 10 µM: 78.2%
[19]
  growth at 10 µM: 71.9%
[20]
  growth at 10 µM: 33.4%
[21]
  growth at 10 µM: 69.1%
[22]
  EC50: > 65.9 mg/L
[23]
  growth at 10 µM: 52.9%
[24]
  growth at 10 µM: 70%
[25]
  growth at 10 µM: 90.4%
[26]
  growth at 10 µM: 69.4%
[27]
  EC50: > 65.9 mg/L
[28]
  selectivity ratio: < 1
[29]
  growth at 10 µM: 83.9%
[30]
  growth at 10 µM: 78%
